Test results as given in ChEMBL document CHEMBL3817768, “Identification of a Chemical Probe for Family VIII Bromodomains through Optimization of a Fragment Hit” (J Med Chem, 2016).
Calls of active or inactive are those of the source. The calls are words filed in the database; no cut-off is given here.

Legend:
[1] = target: T1, SWI/SNF-related matrix-associated actin-dependent regulator of chromatin subfamily A member 4 (Homo sapiens, UniProt P51532); assay: Binding affinity to human SMARCA4 expressed in BL21 (DE3)-R3-BirA cells assessed as change in melting temperature at 10 uM by sypro-orange dye-based differential scanning fluorimetric analysis; assay type: cell-based
Summary of the method: (§1)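 Thermal shift (DSF) screen of bromodomain proteins with compound at 10 μM; binding read as change in melting temperature (Tm shift).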

[2] = target: T2, SWI/SNF-related matrix-associated actin-dependent regulator of chromatin subfamily A member 2 (Homo sapiens, UniProt P51531); assay: Binding affinity to human SMARC2B expressed in BL21 (DE3)-R3-BirA cells assessed as change in melting temperature at 10 uM by sypro-orange dye-based differential scanning fluorimetric analysis; assay type: cell-based; summary of the method: as §1
[3] = target: T3, Protein polybromo-1 (Homo sapiens, UniProt Q86U86); assay: Binding affinity to human PB1 isoform 5 expressed in BL21 (DE3)-R3-BirA cells assessed as change in melting temperature at 10 uM by sypro-orange dye-based differential scanning fluorimetric analysis; assay type: cell-based; summary of the method: as §1
[4] = target: T3, Protein polybromo-1; assay: Binding affinity to human PB1 isoform 2 expressed in BL21 (DE3)-R3-BirA cells assessed as change in melting temperature at 10 uM by sypro-orange dye-based differential scanning fluorimetric analysis; assay type: cell-based; summary of the method: as §1
[5] = target: T2, SWI/SNF-related matrix-associated actin-dependent regulator of chromatin subfamily A member 2; assay: Binding affinity to human SMARC2A expressed in BL21 (DE3)-R3-BirA cells assessed as change in melting temperature at 10 uM by sypro-orange dye-based differential scanning fluorimetric analysis; assay type: cell-based; summary of the method: as §1
[6] = target: T3, Protein polybromo-1; assay: Binding affinity to human PB1 isoform 3 expressed in BL21 (DE3)-R3-BirA cells assessed as change in melting temperature at 10 uM by sypro-orange dye-based differential scanning fluorimetric analysis; assay type: cell-based; summary of the method: as §1
[7] = target: T3, Protein polybromo-1; assay: Binding affinity to human PB1 isoform 4 expressed in BL21 (DE3)-R3-BirA cells assessed as change in melting temperature at 10 uM by sypro-orange dye-based differential scanning fluorimetric analysis; assay type: cell-based; summary of the method: as §1
[8] = test system: C2C12; assay: Inhibition of differentiation in mouse C2C12 cells assessed as shortening of myotubes with lower nuclei at 500 nM to 50 uM by HRP-peroxidase-based immunocytochemistry relative to control; assay type: functional, cell-based
Summary of the method: (§2)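 C2C12 myoblasts grown with compound through differentiation, normally seen within 48 hours. Scored by cell fusion into myotubes (myotube length, nuclei per myotube) and MyHC expression relative to controls; myogenin monitored as an early marker.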

[9] = test system: 786-0; assay: Antiproliferative activity against human 786-0 cells at 0.1 to 10 uM incubated for 24 to 72 hrs by MTT assay; assay type: functional, cell-based
Summary of the method: (§3)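 Clear cell renal carcinoma lines (786-O with wild-type PB1 expression; Rcc4 with PB1 downregulation) treated with compound; proliferation read-out.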

[10] = test system: RCC4; assay: Antiproliferative activity against human RCC4 cells at 0.1 to 10 uM incubated for 24 to 72 hrs by MTT assay; assay type: functional, cell-based; summary of the method: as §3
[11] = Cytotoxicity against mouse C3H10T1/2 cells assessed as cell viability up to 50 uM after 72 hrs by MTT assay; assay type: cell-based; conditions: c3h 10t1/2, 72 h
[12] = test system: C2C12; assay: Cytotoxicity against mouse C2C12 cells assessed as cell viability up to 50 uM after 72 hrs by MTT assay; assay type: cell-based; conditions: c2c12, 72 h
[13] = Cytotoxicity against mouse C3H10T1/2 cells assessed as cell death at 100 uM after 72 hrs by MTT assay; assay type: cell-based; conditions: c3h 10t1/2, 72 h
[14] = Half life in PBS at pH 7.4 at 20 degC; assay type: ADME; conditions: buffer
[15] = test system: C3H 10T1/2; assay: Inhibition of differentiation of mouse C3H10T1/2 cells to adipocytes assessed as lipid accumulation at 20 uM by oil red O staining-based assay; assay type: functional, cell-based
Summary of the method: (§4)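 C3H10T1/2 mesenchymal cells induced toward adipocytes with an adipogenic cocktail in presence of compound. Lipid droplet accumulation visualized by Oil Red O staining.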

[16] = test system: C2C12; assay: Inhibition of differentiation in mouse C2C12 cells assessed as suppression of MyHC expression at 1 uM by HRP-peroxidase-based immunocytochemistry; assay type: functional, cell-based
Summary of the method: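 C2C12 myoblasts grown with compound through differentiation, normally complete within 48 hours. Fusion into myotubes was scored, along with expression of the early marker myogenin and of myosin heavy chain (MyHC) in myotubes.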

[17] = Drug recovery in cell media after 1 week at 37 degC by HPLC analysis; assay type: physicochemical; conditions: read-out: Drug recovery
[18] = test system: C2C12; assay: Cytotoxicity against mouse C2C12 cells assessed as cell death at 100 uM after 72 hrs by MTT assay; assay type: cell-based; conditions: c2c12, 72 h
[19] = test system: C3H 10T1/2; assay: Inhibition of differentiation of mouse C3H10T1/2 cells to adipocytes assessed as lipid accumulation at 1 uM by oil red O staining-based assay; assay type: functional, cell-based; summary of the method: as §4
[20] = target: T3, Protein polybromo-1; assay: Inhibition of chromatin binding to full length GFP-tagged PB1 expressed in human U2OS cells assessed as acceleration of FRAP half-recovery time at 1 uM incubated for 1 hr in presence of SAHA by FRAP assay; assay type: cell-based
Summary of the method: (§5)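 U2OS cells transfected with full-length GFP-PB1 and treated with SAHA to induce hyperacetylation. Mutant controls were PB1 N263A (second bromodomain) and N707F (fifth bromodomain). Read-out is FRAP half-recovery time (t½) from individual recovery curves, at least 20 cells per group, reported as mean ± SEM. Compared against WT with 2.5 μM SAHA.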

[21] = target: T2, SWI/SNF-related matrix-associated actin-dependent regulator of chromatin subfamily A member 2; assay: Inhibition of chromatin binding to full length GFP-tagged wild type SMARCA2 expressed in human U2OS cells assessed as acceleration of FRAP half-recovery time incubated for 1 hr in presence of SAHA by FRAP assay; assay type: cell-based
Summary of the method: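 U2OS cells transfected with GFP-SMARCA2 (WT) and treated with SAHA to induce hyperacetylation, with compound given at several doses. The mutant control was GFP-SMARCA2 N1464F (acetyl-lysine-recognising asparagine).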

[22] = test system: C2C12; assay: Inhibition of differentiation in mouse C2C12 cells assessed as suppression of MyHC expression at 5 uM by HRP-peroxidase-based immunocytochemistry; assay type: functional, cell-based; summary of the method: as §2
[23] = target: T3, Protein polybromo-1; assay: Inhibition of chromatin binding to full length GFP-tagged PB1 expressed in human U2OS cells assessed as acceleration of FRAP half-recovery time at 100 nM incubated for 1 hr in presence of SAHA by FRAP assay; assay type: cell-based; summary of the method: as §5
[24] = test system: C3H 10T1/2; assay: Inhibition of differentiation of mouse C3H10T1/2 cells to adipocytes assessed as lipid accumulation at 5 uM by oil red O staining-based assay; assay type: functional, cell-based
Summary of the method: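 C3H10T1/2 mesenchymal cells induced to differentiate to adipocytes with an adipogenic cocktail in the presence of compound; lipid droplet accumulation visualised by Oil Red O staining.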

[25] = target: T2, SWI/SNF-related matrix-associated actin-dependent regulator of chromatin subfamily A member 2; assay: Binding affinity to human SMARCA2 expressed in BL21 (DE3)-R3-BirA cells by isothermal titration calorimetry
[26] = target: T1, SWI/SNF-related matrix-associated actin-dependent regulator of chromatin subfamily A member 4; assay: Binding affinity to human SMARCA4 expressed in BL21 (DE3)-R3-BirA cells by isothermal titration calorimetry
[27] = target: T3, Protein polybromo-1; assay: Binding affinity to human PB1 isoform 2 expressed in BL21 (DE3)-R3-BirA cells by isothermal titration Calorimetry
Summary of the method: (§6)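 Absolute binding affinity measured by isothermal titration calorimetry on the bromodomain protein.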

[28] = target: T3, Protein polybromo-1; assay: Binding affinity to human PB1 isoform 5 expressed in BL21 (DE3)-R3-BirA cells by isothermal titration calorimetry; summary of the method: as §6

T1 sequence (P51532 whole entry): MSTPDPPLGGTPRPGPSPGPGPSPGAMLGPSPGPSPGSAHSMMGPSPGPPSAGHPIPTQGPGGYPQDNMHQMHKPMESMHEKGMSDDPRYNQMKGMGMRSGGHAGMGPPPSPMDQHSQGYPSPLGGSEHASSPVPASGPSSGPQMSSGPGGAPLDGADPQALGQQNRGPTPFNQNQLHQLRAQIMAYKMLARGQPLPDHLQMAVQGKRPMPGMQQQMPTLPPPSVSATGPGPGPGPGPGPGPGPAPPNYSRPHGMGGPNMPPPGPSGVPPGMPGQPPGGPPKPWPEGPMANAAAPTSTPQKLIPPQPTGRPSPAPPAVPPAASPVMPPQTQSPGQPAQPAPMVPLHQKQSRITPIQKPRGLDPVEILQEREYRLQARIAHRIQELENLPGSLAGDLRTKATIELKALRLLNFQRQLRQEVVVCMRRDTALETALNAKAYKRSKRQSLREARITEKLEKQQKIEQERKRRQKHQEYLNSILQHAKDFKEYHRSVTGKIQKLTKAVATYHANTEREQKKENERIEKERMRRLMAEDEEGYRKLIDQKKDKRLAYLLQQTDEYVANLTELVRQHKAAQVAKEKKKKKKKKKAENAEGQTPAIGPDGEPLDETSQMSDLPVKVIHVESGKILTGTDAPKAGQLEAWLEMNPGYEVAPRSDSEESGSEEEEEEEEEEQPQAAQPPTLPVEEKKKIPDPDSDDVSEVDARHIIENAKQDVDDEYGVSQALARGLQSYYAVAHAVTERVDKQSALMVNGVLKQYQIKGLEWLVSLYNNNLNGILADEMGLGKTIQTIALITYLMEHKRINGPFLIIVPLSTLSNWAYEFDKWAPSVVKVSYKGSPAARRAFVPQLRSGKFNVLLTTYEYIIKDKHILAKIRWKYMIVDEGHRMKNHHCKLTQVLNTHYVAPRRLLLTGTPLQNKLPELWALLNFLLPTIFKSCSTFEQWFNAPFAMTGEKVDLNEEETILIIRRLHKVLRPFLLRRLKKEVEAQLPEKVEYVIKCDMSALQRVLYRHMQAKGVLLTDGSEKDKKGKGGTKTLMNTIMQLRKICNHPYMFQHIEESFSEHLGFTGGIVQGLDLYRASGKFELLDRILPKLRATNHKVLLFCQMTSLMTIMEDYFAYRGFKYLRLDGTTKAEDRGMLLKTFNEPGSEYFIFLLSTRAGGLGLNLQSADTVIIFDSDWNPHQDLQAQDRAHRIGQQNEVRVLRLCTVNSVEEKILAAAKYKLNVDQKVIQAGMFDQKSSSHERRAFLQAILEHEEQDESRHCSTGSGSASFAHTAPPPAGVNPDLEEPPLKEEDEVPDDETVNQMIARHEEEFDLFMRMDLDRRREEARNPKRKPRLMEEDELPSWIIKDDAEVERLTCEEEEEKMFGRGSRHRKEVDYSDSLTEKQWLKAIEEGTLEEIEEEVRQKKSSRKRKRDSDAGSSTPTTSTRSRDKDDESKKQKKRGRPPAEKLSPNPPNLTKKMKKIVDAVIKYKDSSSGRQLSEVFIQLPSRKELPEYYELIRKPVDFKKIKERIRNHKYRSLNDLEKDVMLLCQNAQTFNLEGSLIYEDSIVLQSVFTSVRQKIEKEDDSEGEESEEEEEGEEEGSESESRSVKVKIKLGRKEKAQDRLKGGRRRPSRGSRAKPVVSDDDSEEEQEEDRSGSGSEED
T3 sequence (Q86U86 whole entry, canonical isoform): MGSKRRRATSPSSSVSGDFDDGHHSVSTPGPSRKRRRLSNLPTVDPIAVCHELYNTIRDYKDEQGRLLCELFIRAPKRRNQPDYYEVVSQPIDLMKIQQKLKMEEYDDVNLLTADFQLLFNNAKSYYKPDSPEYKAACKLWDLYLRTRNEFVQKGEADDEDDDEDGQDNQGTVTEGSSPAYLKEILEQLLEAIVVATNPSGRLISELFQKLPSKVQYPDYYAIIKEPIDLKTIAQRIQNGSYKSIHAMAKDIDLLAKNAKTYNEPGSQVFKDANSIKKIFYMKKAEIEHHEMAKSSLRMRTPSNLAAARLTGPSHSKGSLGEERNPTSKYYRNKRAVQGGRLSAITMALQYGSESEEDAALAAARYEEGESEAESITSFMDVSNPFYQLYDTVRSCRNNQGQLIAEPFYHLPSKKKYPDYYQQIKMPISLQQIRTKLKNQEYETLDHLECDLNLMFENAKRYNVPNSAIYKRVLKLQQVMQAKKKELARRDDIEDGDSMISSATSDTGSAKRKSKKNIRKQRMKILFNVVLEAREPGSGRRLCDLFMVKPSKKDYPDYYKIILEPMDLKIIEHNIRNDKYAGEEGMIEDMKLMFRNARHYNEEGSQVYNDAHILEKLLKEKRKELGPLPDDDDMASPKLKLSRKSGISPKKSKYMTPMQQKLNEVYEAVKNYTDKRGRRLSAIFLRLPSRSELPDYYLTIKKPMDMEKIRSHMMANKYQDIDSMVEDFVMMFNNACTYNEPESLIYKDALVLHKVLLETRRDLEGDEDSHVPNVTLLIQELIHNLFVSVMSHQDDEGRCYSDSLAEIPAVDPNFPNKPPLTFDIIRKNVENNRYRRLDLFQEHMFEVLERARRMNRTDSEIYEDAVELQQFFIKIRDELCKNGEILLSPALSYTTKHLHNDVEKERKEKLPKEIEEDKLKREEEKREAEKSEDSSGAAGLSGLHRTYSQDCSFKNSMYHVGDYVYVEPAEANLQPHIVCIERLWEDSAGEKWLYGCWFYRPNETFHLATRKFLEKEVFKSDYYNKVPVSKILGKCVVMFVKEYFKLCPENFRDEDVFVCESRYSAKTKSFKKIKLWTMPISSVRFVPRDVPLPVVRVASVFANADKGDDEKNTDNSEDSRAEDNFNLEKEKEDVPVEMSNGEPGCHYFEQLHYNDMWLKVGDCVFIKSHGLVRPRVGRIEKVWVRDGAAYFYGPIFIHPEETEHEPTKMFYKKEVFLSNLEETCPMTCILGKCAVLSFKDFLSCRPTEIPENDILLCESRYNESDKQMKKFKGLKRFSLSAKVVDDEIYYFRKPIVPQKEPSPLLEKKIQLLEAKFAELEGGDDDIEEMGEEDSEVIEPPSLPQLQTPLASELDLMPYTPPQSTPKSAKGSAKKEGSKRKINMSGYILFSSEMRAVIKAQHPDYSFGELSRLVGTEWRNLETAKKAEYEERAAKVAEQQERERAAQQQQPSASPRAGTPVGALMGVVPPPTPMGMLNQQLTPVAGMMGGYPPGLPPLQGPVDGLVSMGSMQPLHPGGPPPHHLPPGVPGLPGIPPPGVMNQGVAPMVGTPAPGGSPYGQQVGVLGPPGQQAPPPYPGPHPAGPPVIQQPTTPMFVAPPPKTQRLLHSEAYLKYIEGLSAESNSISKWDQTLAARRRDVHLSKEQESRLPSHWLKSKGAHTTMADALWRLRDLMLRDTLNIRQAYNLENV
T2 sequence (P51531 whole entry, canonical isoform): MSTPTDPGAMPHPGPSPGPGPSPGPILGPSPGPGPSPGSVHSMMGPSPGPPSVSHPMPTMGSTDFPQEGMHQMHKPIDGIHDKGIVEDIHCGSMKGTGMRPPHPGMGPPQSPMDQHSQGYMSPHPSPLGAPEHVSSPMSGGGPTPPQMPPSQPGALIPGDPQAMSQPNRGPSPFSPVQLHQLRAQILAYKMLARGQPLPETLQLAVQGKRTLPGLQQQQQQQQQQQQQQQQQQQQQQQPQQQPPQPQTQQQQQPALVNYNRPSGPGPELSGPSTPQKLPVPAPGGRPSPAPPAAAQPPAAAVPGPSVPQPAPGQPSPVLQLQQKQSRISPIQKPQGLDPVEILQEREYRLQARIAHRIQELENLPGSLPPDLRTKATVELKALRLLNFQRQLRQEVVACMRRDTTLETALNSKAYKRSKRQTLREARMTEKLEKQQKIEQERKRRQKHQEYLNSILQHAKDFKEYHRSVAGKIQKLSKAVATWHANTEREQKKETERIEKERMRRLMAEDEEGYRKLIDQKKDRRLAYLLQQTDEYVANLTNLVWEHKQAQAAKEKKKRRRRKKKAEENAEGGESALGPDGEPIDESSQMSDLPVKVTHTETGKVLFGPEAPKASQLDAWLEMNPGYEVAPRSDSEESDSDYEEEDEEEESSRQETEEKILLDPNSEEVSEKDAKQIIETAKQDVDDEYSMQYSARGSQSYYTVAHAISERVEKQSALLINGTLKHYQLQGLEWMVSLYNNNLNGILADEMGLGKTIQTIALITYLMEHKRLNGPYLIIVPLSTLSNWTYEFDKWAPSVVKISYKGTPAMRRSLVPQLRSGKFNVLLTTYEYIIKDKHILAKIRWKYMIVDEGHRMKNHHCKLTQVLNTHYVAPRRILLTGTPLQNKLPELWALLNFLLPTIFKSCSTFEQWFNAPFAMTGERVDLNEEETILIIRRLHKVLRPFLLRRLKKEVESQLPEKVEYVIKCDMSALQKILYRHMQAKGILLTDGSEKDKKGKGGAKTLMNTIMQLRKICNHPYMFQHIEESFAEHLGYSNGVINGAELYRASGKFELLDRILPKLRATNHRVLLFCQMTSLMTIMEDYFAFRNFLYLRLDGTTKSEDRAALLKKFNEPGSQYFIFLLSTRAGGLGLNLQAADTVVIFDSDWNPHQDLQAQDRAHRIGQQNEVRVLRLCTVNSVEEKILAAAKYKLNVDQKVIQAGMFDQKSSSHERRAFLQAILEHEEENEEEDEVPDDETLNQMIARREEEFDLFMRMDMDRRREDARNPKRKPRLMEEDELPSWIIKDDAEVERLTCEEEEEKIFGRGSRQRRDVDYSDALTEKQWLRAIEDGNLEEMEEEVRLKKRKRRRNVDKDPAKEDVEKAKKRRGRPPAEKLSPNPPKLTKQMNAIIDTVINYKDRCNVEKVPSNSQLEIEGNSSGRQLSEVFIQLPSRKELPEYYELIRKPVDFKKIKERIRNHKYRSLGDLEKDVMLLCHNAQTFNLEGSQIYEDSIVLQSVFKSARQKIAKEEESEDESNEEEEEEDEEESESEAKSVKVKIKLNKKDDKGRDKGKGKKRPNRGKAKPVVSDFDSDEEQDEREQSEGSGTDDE

Row | Structure (SMILES) | ΔTm [1] [°C] | ΔTm [2] [°C] | ΔTm [3] [°C] | ΔTm [4] [°C] | ΔTm [5] [°C] | ΔTm [6] [°C] | ΔTm [7] [°C] | further results
1 | O=C(/C=C/N1CCC(c2cc[nH]n2)CC1)c1ccccc1O | 6.3 | 3.9 | 6.9 | 3.2 | 8.2 | 1.8 | 1 | 
2 | CC(C)(C)c1nc2c(n1CC1CC1)CCN(/C=C/C(=O)c1ccccc1O)C2 | 5.8 | 3.8 | 8 | 3.8 | 5.9 | 1.5 | 1.2 | 
3 | O=C(/C=C/N1CCN(c2cccc(OCc3ccncc3)n2)CC1)c1ccccc1O | 7.5 | 3.7 | 7 | 0.9 | 7.4 | 0.7 | 1.3 | 
4 | O=C(/C=C/N1CCc2c(ncn2Cc2ccccc2)C1)c1ccccc1O | 5.3 | 3 | 8 | 4.6 | 5.8 | 1.9 | 1.6 | 
5 | O=C(/C=C/N1CCc2c(ccnc2N[C@H]2CC[C@H](O)CC2)C1)c1ccccc1O | 6.1 | 2.4 | 8.3 | 2.5 | 5.4 | 1.1 | 0.4 | 
6 | CC(C)(C)OC(=O)N1CCN(/C=C/C(=O)c2ccccc2O)C2(CC2)C1 | 6.1 | 4.1 | 7.6 | 2.2 | 7.5 | 0.9 | 0.6 | 
7 | O=C(/C=C/N1C[C@H]2C[C@@H]1CN2c1ccccn1)c1ccccc1O |  | 5 |  |  | 8.2 |  |  | inhibition [8]: Active; Activity [9]: inactive; Activity [10]: inactive; Activity [11]: Non-toxic; Activity [12]: Non-toxic; Activity [13]: 50%; t1/2 [14]: > 250 h; inhibition [15]: Active; inhibition [16]: Active; remaining at 168 h [17]: > 90%; Activity [18]: 50%; inhibition [19]: Active
8 | O=C(/C=C/N1[C@H]2CC[C@@H]1c1ncnc(NC3CC3)c1C2)c1ccccc1O | 7.4 |  | 9.3 | 5.9 | 8.5 | 6.4 | 2.1 | inhibition [21]: Dose-dependent effect; inhibition [8]: Active; Activity [9]: inactive; Activity [10]: inactive; Activity [11]: Non-toxic; Activity [12]: Non-toxic; Activity [13]: 50%; inhibition [22]: Active; inhibition [23]: inactive; Activity [18]: 50%; inhibition [20]: Active; inhibition [24]: Active; Kd [25]: 37.3 nM
9 | CN(C)/C=C/C(=O)c1ccccc1O | 3.3 | 2 | 4.9 | 2 | 4.8 | 0.5 | 0.7 | 

The next lines start with results.

Row | ΔTm [1] [°C] | ΔTm [2] [°C] | ΔTm [3] [°C] | ΔTm [4] [°C] | ΔTm [5] [°C] | ΔTm [6] [°C] | ΔTm [7] [°C] | Structure (SMILES) | further results
10 | 2.9 | 1.1 | 4.6 | 0.7 | 2.9 | 0.3 | 0.6 | O=C(/C=C/N1CCN(c2ncccn2)CC1)c1ccccc1O | 
11 | 3.4 | 2.2 | 5.1 | 3.5 | 4.1 | 1.3 | 1.2 | CN(C)c1ncnc2c1CCN(/C=C/C(=O)c1ccccc1O)C2 | 
12 | 0.7 | -0.4 | 0.4 | 0.1 | 0.7 | 0 | 0.3 | COc1cccc(C(=O)/C=C/N2CCCC2)c1O | 
13 | 7 | 4.8 | 7.8 | 4.1 | 7.8 | 1.7 | 1.2 | O=C(/C=C/N1CCc2cn[nH]c2C1)c1ccccc1O | 
14 | 3.8 | 2 | 6.6 | 5.2 | 5.1 | 3.3 | 2 | O=C(/C=C/N1CC2CCC(CC2)C1)c1ccccc1O | 
15 | 4.7 | 3 | 5.7 | 2.3 | 5.5 | 1.1 | 0.7 | O=C(/C=C/N1CCCC1)c1ccccc1O | 
16 | 0.7 | -0.4 | -0.4 |  | 0.7 |  |  | C#CCNc1ccnc(N2C[C@H]3C[C@@H]2CN3/C=C/C(=O)c2cccc(OC)c2O)n1 | inhibition [20]: inactive
17 | 7.7 |  | 9.1 | 6.7 |  | 3.5 | 2.4 | O=C(/C=C/N1CCc2c(ncnc2NC2CC2)C1)c1ccccc1O | Kd [26]: 49 nM; t1/2 [14]: 20 h; Kd [27]: 152 nM; Kd [28]: 28 nM
